Assay outcomes (PubChem)
PMI activator: activators of human phosphomannose isomerase | P34949 | purified human PMI, coupled resazurin fluorescence, 20 min; stronger effect = higher value; 1 = vehicle control, 0 substrate-free wells | activation factor at 20 µM | 190,000 tested, 0.005% active;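 active = activation factor of 2 or more at 20 µM, relative to plate controls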
Diaphorase inh: inhibits diaphorase or chemically oxidizes, flagging diaphorase assay artifacts | diaphorase resazurin-to-resorufin fluorescence, NADH, 16 min; bacterial (C. kluyveri) enzyme, not human | inhibition, % at 20 µM | 190,000 tested, 0.69% active | AID 1217;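 active = primary screen inhibition at 20 µM above a set limit, cut at about 50% in these data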;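 note: plate controls were DMSO with full reaction for no effect and wells lacking NADH for full effect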
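Benchmarks: positive control wells lacking NADH, neutral wells with DMSO only. System: bacterial diaphorase enzyme (C. kluyveri). Input: 0.14 U/mL diaphorase, enzyme working solution. Detection: resorufin fluorescence, excitation 544 nm, emission 590 nm. Times: 16-min room-temperature incubation before reading.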
PMI act hi M6P: PMI (human) activation, high substrate; 190,000 tested, 0.34% active; P34949; coupled PMI enzyme assay, resazurin fluorescence, 20 min; stronger effect = higher value; 1 = untreated enzyme, 0 = substrate-free blank; AID 1216; activation factor at 20 µM;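 active = activation factor of 2 or more at 20 µM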
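Test system: human PMI in coupled enzyme assay; Input: PMI at 15 ng/mL final; Medium: HEPES buffer, pH 7.4; Schedule: 20 min incubation at room temperature; Technique: resorufin fluorescence at Ex 544/Em 590 nm; Compound: 20 µM single dose; Probe or stimulus: Near-saturating mannose-6-phosphate, 1.0 mM.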
G6PDH counter: L. mesenteroides G6PDH inhibition counter-screen | Purified L. mesenteroides G6PDH, diaphorase/resazurin coupled fluorescence, 45 min | inhibition, % at 5 µM | 200,000 tested, 0.12% active; in the data active = inhibition above about 50%
Diaph act CS: diaphorase activation or chemical reduction counter-screen; Diaphorase/resazurin coupled assay, resorufin fluorescence, 16 min; stronger effect = higher value; 1 = vehicle wells, 0 = NADH-free wells; activation factor at 20 µM; 190,000 tested, 0.005% active; AID 1229;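 active = diaphorase activity raised at least twofold by the compound at 20 µM; inactive = activation factor below 2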
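test system = bacterial diaphorase enzyme (C. kluyveri) | quantity = enzyme 0.07 U/mL final | reagent = NADH substrate 0.114 mM plus resazurin dye 0.1 mM, final | incubation = 16 min enzyme reaction, ambient temperature | buffer or medium = HEPES pH 7.4 buffer with MgCl2 and Tween 20 | signal = fluorescence of resorufin, 544 nm excitation, 590 nm emission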
ROMK primary: modulates human ROMK potassium channel activity; 130,000 tested, 2% active; Tet-inducible ROMK, thallium flux fluorescence; actives lie on both sides; B-score at 10 µM; P48048;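 active = signal ratio slope over the read window, or its plate-corrected B-score, at least 3 SD from the plate mean, either direction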;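 note: B-score of the F/F0 ratio slope over 7 to 12 s after thallium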
Target sequence (P48048 whole entry, looked up): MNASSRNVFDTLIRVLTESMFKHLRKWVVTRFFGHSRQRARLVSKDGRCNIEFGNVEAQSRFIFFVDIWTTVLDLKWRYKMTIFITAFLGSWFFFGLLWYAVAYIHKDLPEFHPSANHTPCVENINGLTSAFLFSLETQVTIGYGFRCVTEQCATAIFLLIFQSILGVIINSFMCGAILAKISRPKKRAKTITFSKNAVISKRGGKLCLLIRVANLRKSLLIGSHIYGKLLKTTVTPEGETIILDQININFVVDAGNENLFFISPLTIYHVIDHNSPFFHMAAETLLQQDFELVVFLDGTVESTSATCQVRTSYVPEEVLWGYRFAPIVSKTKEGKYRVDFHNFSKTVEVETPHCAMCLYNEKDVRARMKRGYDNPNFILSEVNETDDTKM
ROMK hit retest: confirmation of human ROMK potassium channel modulators. shares compounds with ROMK primary. ROMK thallium flux, fluorescence ratio; stronger effect = lower value. normalized thallium flux (F/F0 slope) at 10 µM. 3,000 tested, 54% active. AID 1917;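 active = Flux at 10 µM at least 3 SD below or above vehicle control mean in one or both replicates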
Numbers without * were called inactive; . = no result shown. Only some compounds are listed: those with a hit (about 2.2% of all), similar ones and a draw of the others.

SMILES	PMI activator	Diaphorase inh	PMI act hi M6P	G6PDH counter	Diaph act CS	ROMK primary	ROMK hit retest
CN1C2CCC1/C(=C/c1ccccn1)C(=O)/C2=C\c1ccccn1	1.1	-13.0	1	4.5	1.1	-3.78*	0.0431*
COc1cc(N2CCOCC2)ccc1/C=C1\C(=O)NC(=O)N(C2CCCCC2)C1=O	0.9	30.6	0.8	2.9	0.7	-2.52*	0.072
Cc1occc1C(=O)N1CCC2(CC1)OCCO2	1.1	-20.7	1.2	24.9	1.2	.	.
CCC(C)c1ccc(N2C(=O)NC(=O)/C(=C/c3cccn3CCOc3ccc(C)cc3)C2=O)cc1 (stereo not drawn)	0.9	16.1	0.9	-13.3	0.8	.	0.0472*
COc1ccc(CCC(C)NCCc2ccccc2)cc1 (stereo not drawn)	1	1.9	1	0.2	1	-3.89*	0.0619*
N#CSCC(=O)N1c2ccccc2CCc2ccccc21	0.9	7.1	1	4.1	0.9	-3.92*	0.0456*
CCc1cc2c(s1)NC(=O)CN=C2c1cccs1	1	2.0	1	-2.3	1	.	.
CCN(CC)c1ccc(N=Cc2c(O)n(CCC3=CCCCC3)c(=O)[nH]c2=O)cc1	0.8	26.6	0.4	11.3	0.7	-7.12*	0.0367*
O=C(CN1CCCCC1)c1ccc2c(c1)OCO2	.	.	.	.	.	0.0252	.
Cc1noc(C)c1C(=O)N1CCC2(CC1)OCCO2	1	-1.2	1.1	-4.4	1	3.05*	0.0869
CN(C)c1ccc(N=Cc2c(O)n(CCC3=CCCCC3)c(=O)[nH]c2=O)cc1	1	5.4	0.7	3.8	0.9	-2.75	.
CCCCCc1nc2c(c(=O)c3ccccc3n2C)c(=O)n1C1CCCCCC1	0.9	-5.4	1	-22.3	1.1	.	0.0529*
CCOc1ccc(-c2c(C)n(-c3ccc(OCC)cc3)c3[n+]2CCCCC3)cc1	.	.	.	.	.	.	0.0426*
Cn1c(O)c(/C=C/C=Nc2ccccc2)c(=O)n(C)c1=S	1	16.5	0.9	-10.5	0.8	.	0.0459*
COc1ccc(CCNC2CCCCC2)cc1	1	3.3	1.1	1.5	1	-0.472	.
O=C(c1ccc2c3c(cccc13)CC2)C1CCCN(CC2CC2)C1 (stereo not drawn)	1	-6.5	1	4.0	1.1	-3.3*	0.0596*
CC(=O)c1ccc2c(c1)OCO2	1.1	-7.3	1	9.4	1.1	3.04*	0.071
CCCCCc1nc2ccccc2c(=O)n1-c1ccccc1[N+](=O)[O-]	0.9	24.9	0.9	8.1	0.8	-0.203	.
O=c1[nH]sc2cc(F)ccc12	0.5	-1.7	0.6	11.8	1	-7.58*	0.054*
COc1cccc(C2(O)CCN(CC(=O)Nc3nc(C)cs3)CC2)c1	1.1	-3.2	1	8.5	1	0.46	.
O=c1[nH]c(=O)n(CC2CCCO2)c(O)c1/C=C1\C=Nc2ccccc21 (stereo not drawn)	1	5.1	1	10.4	0.9	0.0808	0.0585*
O=C1NC(=O)N(Cc2ccccc2Cl)C(=O)/C1=C/N1CCOCC1	1	15.1	1.2	-1.6	0.8	.	0.0598*
CCNc1cc(N2CCNCC2)ccc1[N+](=O)[O-]	0.9	-8.3	0.8	9.3	1.1	-1.14	.
